Measurements published in ChEMBL document CHEMBL1153955, “Indolylarylsulfones bearing natural and unnatural amino acids. Discovery of potent inhibitors of HIV-1 non-nucleoside wild type and resistant mutant strains reverse transcriptase and coxsackie B4 virus” (J Med Chem, 2009).
pEC50, pIC50: −log10 of the molar value.

Assays:
[1] = system: Respiratory syncytial virus; test: Antiviral activity against RSV Long in human HeLa cells assessed as protection against virus-induced cytopathicity; type: functional, organism-based
Outline: (§1)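 Confluent cell monolayers inoculated with 100 CCID₅₀ virus. After 1-2 h adsorption, residual virus removed and cultures incubated with varying compound concentrations. Cytopathicity scored once it reached completion in untreated infected controls. EC₅₀ = dose reducing virus-induced cytopathogenicity by 50%.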

Coxsackievirus B4 [2] = test: Antiviral activity against Coxsackievirus B4 in african green monkey Vero cells assessed as protection against virus-induced cytopathicity; type: functional, organism-based; conditions: Enterovirus B; outline: as §1
[3] = system: Human immunodeficiency virus 1; test: Antiviral activity against HIV1 3B in human CEM cells assessed as protection against virus-induced cytopathicity after 4 days; type: functional, organism-based; conditions: Human immunodeficiency virus 1, 3B, CCRF-CEM, 96 h
Outline: (§2)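 CEM cells (~3 × 10⁵ cells/mL) infected with ~100 CCID₅₀ per mL of HIV-1 (IIIB) or HIV-2 (ROD), then seeded into wells containing compound dilutions. After 4 days at 37 °C, syncytium (giant cell) formation was examined microscopically. EC₅₀ = concentration protecting CEM cells from HIV cytopathicity by 50%.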

[4] = Cytotoxicity against human HEL cells assessed as drug level causing microscopically detectable alteration of normal cell morphology after 3 days; type: cell-based
[5] = target: Human immunodeficiency virus type 1 reverse transcriptase (Human immunodeficiency virus 1, UniProt Q72547, Y181I); test: Inhibition of HIV1 reverse transcriptase p66/p51 Y181I mutant; conditions: read-out: IC50
Outline: (§3)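 Substrate was 0.5 µg poly(rA)/oligo(dT) 10:1 (0.3 µM 3′-OH ends) with 10 µM [³H]dTTP, at 37 °C. Acid-precipitable radioactivity was counted on GF/C filters after TCA washes.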

[6] = Cytotoxicity against MDCK cells assessed as drug level causing microscopically detectable alteration of normal cell morphology; type: cell-based, Canis lupus familiaris; conditions: dog
[7] = system: Vesicular stomatitis virus; test: Antiviral activity against VSV in human HEL cells assessed as protection against virus-induced cytopathicity; type: functional, organism-based
[8] = target: Human immunodeficiency virus type 1 reverse transcriptase (Human immunodeficiency virus 1, UniProt Q72547); test: Inhibition of HIV1 reverse transcriptase p66/p51; conditions: read-out: IC50
CCRF-CEM = test: Antiproliferative activity against human CEM cells after 3 days; type: cell-based; conditions: 72 h
Outline: (§4)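 Cells seeded at 5 × 10⁴ to 7.5 × 10⁴ cells/200 µL with or without serial compound dilutions; incubated at 37 °C for 2 days (L1210) or 3 days (Molt4/C8, CEM). Cell numbers counted with a Coulter counter. CC₅₀ = concentration reducing proliferation by 50% versus untreated controls, read from plots of cell number (% of control) against concentration. Means of at least two independent experiments.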

[9] = Cytotoxicity against feline CRFK cells by MTS assay; type: cell-based, Felis catus; conditions: cat
[10] = system: Mammalian orthoreovirus 1; test: Antiviral activity against Reovirus 1 in african green monkey Vero cells assessed as protection against virus-induced cytopathicity; type: functional, organism-based; conditions: Mammalian orthoreovirus 1, Vero; outline: as §1
[11] = system: Human immunodeficiency virus 1; test: Antiviral activity against HIV1 with reverse transcriptase Y188L mutation in human CEM cells assessed as protection against virus-induced cytopathicity; type: functional, organism-based; conditions: Human immunodeficiency virus 1, CCRF-CEM
Outline: (§5)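 CEM cells (~3 × 10⁵ cells/mL) were infected with ~100 CCID₅₀ virus per mL and seeded with serial compound dilutions. After 4 days at 37 °C, syncytium (giant cell) formation was scored microscopically. EC₅₀ is the concentration giving 50% protection against virus cytopathicity.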

L1210 = test: Antiproliferative activity against mouse L1210 cells after 2 days; type: cell-based; conditions: L1210, 48 h; outline: as §4
Vaccinia virus = test: Antiviral activity against Vaccinia virus Lederle in human HEL cells assessed as protection against virus-induced cytopathicity; type: functional, organism-based; conditions: Orthopoxvirus vaccinia
Influenza A virus H3N2 [12] = test: Antiviral activity against influenza H3N2 virus in MDCK cells assessed as reduction of virus-induced cytopathicity by visual cytopathic effect scoring method; type: functional, organism-based
Influenza A virus H3N2 [13] = test: Antiviral activity against influenza H3N2 virus in MDCK cells assessed as reduction of virus-induced cytopathicity by MTS method; type: functional, organism-based
Human alphaherpesvirus 2 = test: Antiviral activity against HSV2 G in human HEL cells assessed as protection against virus-induced cytopathicity; type: functional, organism-based; conditions: Human alphaherpesvirus 2, strain G; outline: as §1
Human alphaherpesvirus 1 [14] = test: Antiviral activity against thymidine kinase deficient and acyclovir resistant HSV1 KOS in human HEL cells assessed as protection against virus-induced cytopathicity; type: functional, organism-based; conditions: Human alphaherpesvirus 1, KOS
[15] = system: Human immunodeficiency virus 1; test: Antiviral activity against HIV1 with reverse transcriptase Y181C mutation in human CEM cells assessed as protection against virus-induced cytopathicity; type: functional, organism-based; conditions: Human immunodeficiency virus 1, CCRF-CEM; outline: as §5
[16] = system: Vesicular stomatitis virus; test: Antiviral activity against VSV in human HeLa cells assessed as protection against virus-induced cytopathicity; type: functional, organism-based
Human alphaherpesvirus 1 [17] = test: Antiviral activity against HSV1 KOS in human HEL cells assessed as protection against virus-induced cytopathicity; type: functional, organism-based; conditions: Human alphaherpesvirus 1, KOS
[18] = target: Human immunodeficiency virus type 1 reverse transcriptase (Human immunodeficiency virus 1, UniProt Q72547, K103N); test: Inhibition of HIV1 reverse transcriptase p66/p51 K103N mutant; conditions: read-out: IC50; outline: as §3
[19] = system: Human immunodeficiency virus 1; test: Antiviral activity against HIV1 with reverse transcriptase L100I mutation in human CEM cells assessed as protection against virus-induced cytopathicity; type: functional, organism-based; conditions: Human immunodeficiency virus 1, CCRF-CEM; outline: as §5
Human respirovirus 3 = test: Antiviral activity against Parainfluenza virus type 3 in african green monkey Vero cells assessed as protection against virus-induced cytopathicity; type: functional, organism-based; conditions: Human respirovirus 3, Vero; outline: as §1
Feline coronavirus = test: Antiviral activity against Feline coronavirus in feline […] cells assessed as inhibition of virus-induced cytopathicity; type: functional, organism-based; conditions: Alphacoronavirus 1
Felid alphaherpesvirus 1 = test: Antiviral activity against Feline herpesvirus in feline […] cells assessed as inhibition of virus-induced cytopathicity; type: functional, organism-based
[20] = Antiproliferative activity against human Molt4/C8 cells after 3 days; type: cell-based; conditions: MOLT-4, 72 h; outline: as §4
Influenza A virus [21] = test: Antiviral activity against influenza H1N1 virus in MDCK cells assessed as reduction of virus-induced cytopathicity by MTS method; type: functional, organism-based; conditions: Influenza A virus, H1N1, MDCK
Coxsackievirus B4 [22] = test: Antiviral activity against Coxsackievirus B4 in human HeLa cells assessed as protection against virus-induced cytopathicity; type: functional, organism-based; conditions: Enterovirus B; outline: as §1
[23] = Cytotoxicity against MDCK cells by MTS assay; type: cell-based, Canis lupus familiaris; conditions: dog
[24] = system: Human immunodeficiency virus 2; test: Antiviral activity against HIV2 ROD in human CEM cells assessed as protection against virus-induced cytopathicity after 4 days; type: functional, organism-based; conditions: Human immunodeficiency virus 2, ROD, CCRF-CEM, 96 h; outline: as §2
[25] = Cytotoxicity against african green monkey Vero cells assessed as drug level causing microscopically detectable alteration of normal cell morphology after 3 days; type: cell-based; conditions: chlorocebus sabaeus
Outline: (§6)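 Serial compound dilutions added to confluent HeLa or Vero monolayers. MCC = minimum concentration causing microscopically detectable alteration of cell morphology after 3 days of incubation.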

Influenza B virus [26] = test: Antiviral activity against influenza B virus in MDCK cells assessed as reduction of virus-induced cytopathicity by visual cytopathic effect scoring method; type: functional, organism-based
[27] = target: Human immunodeficiency virus type 1 reverse transcriptase (Human immunodeficiency virus 1, UniProt Q72547, L100I); test: Inhibition of HIV1 reverse transcriptase p66/p51 L100I mutant; conditions: read-out: IC50; outline: as §3
Sindbis virus = test: Antiviral activity against Sindbis virus in african green monkey Vero cells assessed as protection against virus-induced cytopathicity; type: functional, organism-based; outline: as §1
[28] = system: Human immunodeficiency virus 1; test: Antiviral activity against HIV1 with reverse transcriptase Y181I mutation in human CEM cells assessed as protection against virus-induced cytopathicity; type: functional, organism-based; conditions: Human immunodeficiency virus 1, CCRF-CEM; outline: as §5
[29] = Cytotoxicity against human HeLa cells assessed as drug level causing microscopically detectable alteration of normal cell morphology after 3 days; type: cell-based; outline: as §6
[30] = system: Human immunodeficiency virus 1; test: Antiviral activity against HIV1 with reverse transcriptase K103N mutation in human CEM cells assessed as protection against virus-induced cytopathicity; type: functional, organism-based; conditions: Human immunodeficiency virus 1, CCRF-CEM; outline: as §5
Influenza B virus [31] = test: Antiviral activity against influenza B virus in MDCK cells assessed as reduction of virus-induced cytopathicity by MTS method; type: functional, organism-based
Influenza A virus [32] = test: Antiviral activity against influenza H1N1 virus in MDCK cells assessed as reduction of virus-induced cytopathicity by visual cytopathic effect scoring method; type: functional, organism-based
Punta Toro virus = test: Antiviral activity against Punta Toro virus in african green monkey Vero cells assessed as protection against virus-induced cytopathicity; type: functional, organism-based; outline: as §1

SMILES: Cc1cc(C)cc(S(=O)(=O)c2c(C(=O)NCCC(N)=O)[nH]c3ccc(Cl)cc23)c1
- pEC50 [1]: < 5.40
- pEC50 (Coxsackievirus B4 [2]): 4.92
- pEC50 [3]: 9.00
- MCC at 72 h [4]: 20 µM
- pIC50 [5]: 5.30
- MCC [6]: 20 µM
- pEC50 [7]: < 5.40
- pIC50 [8]: 7.57
- pIC50 (CCRF-CEM): 4.80
- CC50 [9]: 1.7 µM
- pEC50 [10]: < 4.70
- pIC50 [11]: ≤ 6.00
- pIC50 (L1210): 4.59
- pEC50 (Vaccinia virus): < 5.40
- pEC50 (Influenza A virus H3N2 [12]): < 5.40
- pEC50 (Influenza A virus H3N2 [13]): < 5.40
- pEC50 (Human alphaherpesvirus 2): < 5.40
- pEC50 (Human alphaherpesvirus 1 [14]): < 5.40
- pIC50 [15]: 7.11
- pEC50 [16]: < 5.40
- pEC50 (Human alphaherpesvirus 1 [17]): < 5.40
- pIC50 [18]: 6.45
- pIC50 [19]: 8.15
- pEC50 (Human respirovirus 3): < 4.70
- pEC50 (Feline coronavirus): < 5.40
- pEC50 (Felid alphaherpesvirus 1): < 5.40
- pIC50 [20]: 5.05
- pEC50 (Influenza A virus [21]): < 5.40
- pEC50 (Coxsackievirus B4 [22]): < 5.40
- CC50 [23]: 9.7 µM
- pEC50 [24]: < 5.00
- MCC at 72 h [25]: 100 µM
- pEC50 (Influenza B virus [26]): < 5.40
- pIC50 [27]: 6.84
- pEC50 (Sindbis virus): < 4.70
- pIC50 [28]: < 6.00
- MCC at 72 h [29]: 20 µM
- pIC50 [30]: 7.72
- pEC50 (Influenza B virus [31]): < 5.40
- pEC50 (Influenza A virus [32]): < 5.40
- pEC50 (Punta Toro virus): < 4.70
